The target in assay [1] is Transient receptor potential cation channel subfamily V member 1 (Rattus norvegicus, UniProt O35433). Put plainly: Antagonist activity at rat TRPV1 expressed in Xenopus laevis oocytes assessed as blockage of capsaicin-induced current at holding potential -60 mV by two-microelectrode voltage -clamp amplifier. The format is functional, cell-based, Oocyte.
Assay [2] has as its target Transient receptor potential cation channel subfamily V member 1 (Rattus norvegicus) (UniProt O35433). Put plainly: Antagonist activity at rat TRPV1 expressed in Xenopus laevis oocytes assessed as blockage of capsaicin-induced current at holding potential -60 mV at 10 uM by two-microelectrode voltage -clamp amplifier. The format is functional, cell-based. Set-up: scale not given: the % may be the effect or the level left. The following applies: Oocyte.

The target is the same in assay [3]. Kind of assay: Antagonist activity at rat TRPV1 expressed in Xenopus laevis oocytes assessed as blockage of capsaicin-induced current at depolarizing membrane potential and 10 uM by two-microelectrode voltage -clamp amplifier. The format is functional, cell-based. The note with it: Oocyte. The essentials: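 Voltage-dependence protocol in rat TRPV1 oocytes, Mg2+ Ringer's, 20 C. Currents were evoked by 10 μM capsaicin with a linear ramp from -60 to +60 mV over 5 s (25 mV/s), with or without 10 μM compound. Leak current measured without agonist was subtracted. Fractional block was plotted against voltage and fitted to the Woodhull model.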

The nature of assay [4]: Antagonist activity at TRPM8. The format is functional.
Assay [5] can be described thus: Antagonist activity at NMDAR. The format is functional.
A short description of assay [6]: Antagonist activity at TRPM8 at 1 uM. The format is functional. Set-up: scale not given: the % may be the effect or the level left.
Assay [7] can be described thus: Antagonist activity at NMDAR at 1 uM. The format is functional. Set-up: scale not given: the % may be the effect or the level left.
Assay [8] is described as follows: Antagonist activity at TRPM8 at 10 uM. The format is functional. Set-up: scale not given: the % may be the effect or the level left.
A short description of assay [9]: Antagonist activity at NMDAR at 10 uM. The format is functional. Set-up: scale not given: the % may be the effect or the level left.
A short description of assay [10]: Selectivity ratio of IC50 for TRPM8 to IC50 for rat TRVP1.
Assay [11] in a line: Selectivity ratio of IC50 for NMDAR to IC50 for rat TRVP1.
The target in assay [12] is Transient receptor potential cation channel subfamily V member 1 (Rattus norvegicus) (UniProt O35433). Kind of assay: Competitive inhibition of rat TRPV1 expressed in Xenopus laevis oocytes. The format is cell-based. The note with it: Oocyte.
Transient receptor potential cation channel subfamily V member 1 (Rattus norvegicus), sequence (O35433 whole entry): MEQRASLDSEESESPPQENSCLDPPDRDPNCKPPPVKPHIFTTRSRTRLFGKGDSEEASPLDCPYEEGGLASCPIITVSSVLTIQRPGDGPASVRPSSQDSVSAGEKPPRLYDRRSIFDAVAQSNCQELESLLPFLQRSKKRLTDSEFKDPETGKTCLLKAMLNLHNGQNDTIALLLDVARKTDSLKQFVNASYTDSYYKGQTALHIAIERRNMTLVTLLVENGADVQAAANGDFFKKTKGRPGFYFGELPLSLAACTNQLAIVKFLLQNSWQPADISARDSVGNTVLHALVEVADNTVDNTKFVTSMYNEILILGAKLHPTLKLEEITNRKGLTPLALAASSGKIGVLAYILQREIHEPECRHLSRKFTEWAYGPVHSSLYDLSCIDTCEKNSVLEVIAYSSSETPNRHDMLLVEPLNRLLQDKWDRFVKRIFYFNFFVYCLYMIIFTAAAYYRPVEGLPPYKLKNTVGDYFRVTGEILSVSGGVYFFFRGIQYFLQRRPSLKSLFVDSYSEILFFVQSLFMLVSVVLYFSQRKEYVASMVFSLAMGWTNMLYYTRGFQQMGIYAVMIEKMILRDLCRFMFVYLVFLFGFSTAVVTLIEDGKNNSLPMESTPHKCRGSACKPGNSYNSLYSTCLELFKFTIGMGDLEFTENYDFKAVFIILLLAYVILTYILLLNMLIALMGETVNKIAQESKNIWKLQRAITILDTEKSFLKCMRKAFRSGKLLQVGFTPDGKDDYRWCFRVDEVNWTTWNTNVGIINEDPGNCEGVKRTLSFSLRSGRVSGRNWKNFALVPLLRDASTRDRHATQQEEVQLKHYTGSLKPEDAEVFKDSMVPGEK
For assay [13] the target is unchanged. Kind of assay: Agonist activity at rat TRPV1 expressed in Xenopus laevis oocytes assessed as stimulation of capsaicin-induced current at holding potential -60 mV at 10 uM by two-microelectrode voltage -clamp amplifier. The format is functional, cell-based. The note with it: Oocyte. The essentials: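 Rat TRPV1-expressing Xenopus oocytes under two-electrode voltage clamp at -60 mV in Mg2+ Ringer's buffer, 20 C. Compound at 10 μM applied without capsaicin, and the inward current it activated was recorded.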

Assay [14] shares this target. Kind of assay: Antagonist activity at rat TRPV1 expressed in Xenopus laevis oocytes assessed as blockage of capsaicin-induced current at negative membrane potentials and 10 uM by two-microelectrode voltage -clamp amplifier. The following applies: Oocyte.

Broadly, the IC50 is the concentration that gives 50% inhibition.

Activity calls are given as the source filed them. The rule behind the calls is not given here.

Transient receptor potential cation channel subfamily V member 1, sequence (O35433 whole entry): as above

As for `CN(C)CCCNc1nc(NCc2ccc3c(c2)OCO3)nc(NCc2ccc3c(c2)OCO3)n1`, the 50% inhibitory concentration (IC50) in [1] was found to be 4980 nM.

On to `COC(=O)c1ccc(CNc2nc(NCCCN(C)C)nc(NCc3ccc(C(=O)OC)cc3)n2)cc1`, for which the IC50 in assay [1] is 69100 nM.

Consider `CN(C)CCCCCNc1nc(NCCc2ccc(F)cc2)nc(NCCc2ccc(F)cc2)n1`, for which, in assay [1], the IC50 came to 100 nM.

Regarding `CN(C)CCNc1nc(NCCc2ccc(Cl)cc2)nc(NCCc2ccc(Cl)cc2)n1`, the IC50 in [1] came out at 6700 nM.

`CN(C)CCCNc1nc(NCc2ccc(F)cc2F)nc(NCc2ccc(F)cc2F)n1`: the IC50 in assay [1] is 3300 nM.

In the case of `CN1CCCC1CCNCC(=O)N(CCc1ccc(Cl)cc1Cl)CC(=O)N(CCc1ccc(Cl)cc1Cl)CC(N)=O` (configuration not stated), the Activity in [2] is 99%.

With `CN(C)CCCNc1nc(NCCc2ccc(F)cc2)nc(NCCc2ccc(F)cc2)n1`, the results for the 50% inhibitory concentration (IC50) in [1], in [4] and in assay [5] were 50 nM, 7.5 µM and 9.2 µM, respectively. Besides, the outcome in [3] and in assay [13] was inactive. The Activity turned out to be 37% in assay [6], 25% in assay [7], 55% in assay [8] and 51% in assay [9]. In addition, the Ratio IC50 in assay [10] and in assay [11] was 150 each time. Also, in assay [12], the inhibition entry was “inactive”. Further, the outcome in assay [14] was Active.

Consider `CCCCNCC(=O)N(CCc1ccc(Cl)cc1Cl)CC(=O)N(CCc1ccc(Cl)cc1Cl)CC(N)=O`, for which the Activity in assay [2] amounted to 34%.

`CN(C)CCN1CCN(c2nc(NCCc3ccc(F)cc3)nc(NCCc3ccc(F)cc3)n2)CC1`: the IC50 in assay [1] was 18600 nM. Also, the result in [13] was Active.

In the case of `CN(C)CCCNc1nc(NCCC2=CCCCC2)nc(NCCC2=CCCCC2)n1`, the IC50 in [1] is 218000 nM.

Consider `CN1CCCC1CCNc1nc(NCCc2ccc(Cl)cc2)nc(NCCc2ccc(Cl)cc2)n1` (configuration not stated), for which, in [1], the IC50 was found to be 1200 nM.

`CN(C)CCCNc1nc(NCCc2ccc([N+](=O)[O-])cc2)nc(NCCc2ccc([N+](=O)[O-])cc2)n1`: the IC50 in [1] was 1630 nM.

Turning to `CN(C)CCCNc1nc(NCCc2ccccc2F)nc(NCCc2ccccc2F)n1`, the 50% inhibitory concentration (IC50) in assay [1] is 450 nM.

In the case of `N=C(N)NCCCCN(CC(N)=O)C(=O)CC1C(=O)N(CCc2ccc(Cl)cc2)CC(=O)N1CCc1ccc(Cl)cc1` (configuration not stated), the Activity in [2] turned out to be 55%.

Turning to `CN(C)CCCNc1nc(N2CCc3c([nH]c4ccccc34)C2)nc(N2CCc3c([nH]c4ccccc34)C2)n1`, the half-inhibitory concentration (IC50) in assay [1] came to 7000 nM.

Consider `CN(C)CCCNc1nc(NCc2ccc(Cl)cc2)nc(NCc2ccc(Cl)cc2)n1`, for which the IC50 in assay [1] was 2620 nM.

Consider `CCCCNc1nc(NCc2ccc(C(=O)O)cc2)nc(NCc2ccc(C(=O)O)cc2)n1`, for which the IC50 in assay [1] came out at 229000 nM.

In the case of `CN1CCCC1CCN1CC(=O)N(CCc2ccc(Cl)cc2Cl)C(CC(=O)N(CCc2ccc(Cl)cc2Cl)CC(N)=O)C1=O` (configuration not stated), in assay [2], the Activity was 3%.

With `CN(C)CCCNc1nc(NCc2ccc(C(=O)O)cc2)nc(NCc2ccc(C(=O)O)cc2)n1`, in assay [1], the IC50 came out at 178000 nM.

As for `CN1CCCC1CCN1CC(=O)N(CCc2ccccc2)C(CC(=O)N(CCc2ccc(Cl)cc2Cl)CC(N)=O)C1=O` (configuration not stated), the Activity in assay [2] was found to be 28%.

For the compound `NC(=O)CN(CCc1ccc(Cl)cc1Cl)C(=O)CN(CCc1ccc(Cl)cc1Cl)C(=O)CNCCCO`, the Activity in assay [2] was found to be 32%.

`CN(C)CCCNc1nc(NCc2ccc(F)cc2)nc(NCc2ccc(F)cc2)n1`: the half-maximal inhibitory concentration (IC50) in [1] is 3060 nM.

Consider `NC(N)=NCCCCNc1nc(NCCc2ccc(F)cc2)nc(NCCc2ccc(F)cc2)n1`, for which the half-inhibitory concentration (IC50) in assay [1] came out at 550 nM.

Take `CN(C)CCCNc1nc(NCCc2ccccc2)nc(NCCc2ccccc2)n1`: in assay [1], the IC50 is 670 nM.

Take `NCCN1CCN(c2nc(NCCc3ccc(Cl)cc3)nc(NCCc3ccc(Cl)cc3)n2)CC1`: the IC50 in assay [1] was 960 nM.

Consider `CN1CCCC1CCN(CC(N)=O)C(=O)CC1C(=O)N(CCc2ccc(Cl)cc2Cl)CC(=O)N1CCc1ccc(Cl)cc1Cl` (configuration not stated), for which the Activity in [2] was 40%.

In the case of `CN(C)CCCNc1nc(NCc2ccc(C(F)(F)F)cc2)nc(NCc2ccc(C(F)(F)F)cc2)n1`, in assay [1], the half-maximal inhibitory concentration (IC50) was 660 nM.

For `CN(C)CCCNc1nc(NCCc2ccc(Cl)cc2Cl)nc(NCCc2ccc(Cl)cc2Cl)n1`, in [1], the IC50 was 1210 nM.

For `CCN(CC)CCCN1CC(=O)N(CCc2ccc(Cl)cc2Cl)C(CC(=O)N(CCc2ccc(Cl)cc2Cl)CC(N)=O)C1=O` (configuration not stated), the Activity in assay [2] worked out at 3%.

With `CN(C)CCOCCNc1nc(NCCc2ccc(F)cc2)nc(NCCc2ccc(F)cc2)n1`, in assay [1], the concentration for half-maximal inhibition (IC50) was 7050 nM.

Take `CN(C)CCCNc1nc(NCc2ccc(Cl)cc2Cl)nc(NCc2ccc(Cl)cc2Cl)n1`: in [1], the IC50 came out at 840 nM.

Take `N=C(N)NCCCCN(CC(N)=O)C(=O)CC1C(=O)N(CCc2ccc(Cl)cc2Cl)CC(=O)N1CCc1ccc(Cl)cc1Cl` (configuration not stated): the Activity in assay [2] worked out at 30%.

Turning to `CN(C)CCCNCC(=O)N(CCc1ccc(Cl)cc1Cl)CC(=O)N(CCc1ccc(Cl)cc1Cl)CC(N)=O`, in assay [2], the Activity worked out at 55%.

For the compound `CN(C)CCCNc1nc(NCCc2c[nH]c3ccccc23)nc(NCCc2c[nH]c3ccccc23)n1`, the IC50 in [1] is 2330 nM.

As for `CN(C)CCCNc1nc(NCCc2cccc(F)c2)nc(NCCc2cccc(F)c2)n1`, the IC50 in assay [1] is 300 nM.

As for `CN1CCN(Nc2nc(NCCc3ccc(Cl)cc3)nc(NCCc3ccc(Cl)cc3)n2)CC1`, the concentration for half-maximal inhibition (IC50) in assay [1] was 6400 nM.

As for `CN(C)CCCOc1nc(NCCc2ccc(F)cc2)nc(NCCc2ccc(F)cc2)n1`, the half-inhibitory concentration (IC50) in assay [1] stood at 6140 nM.

`CN1CCC(N2CCN(c3nc(NCCc4ccc(F)cc4)nc(NCCc4ccc(F)cc4)n3)CC2)CC1`: the IC50 in [1] is 70900 nM.

In the case of `CN(C)CCCNCC(=O)N(CCc1ccc(Cl)cc1)CC(=O)N(CCc1ccc(Cl)cc1)CC(N)=O`, the Activity in [2] came out at 45%.

As to `CN(C)CCCNc1nc(NCCc2ccc(Cl)cc2)nc(NCCc2ccc(Cl)cc2)n1`, the half-maximal inhibitory concentration (IC50) in [1] is 500 nM. For the same compound, the outcome in assay [13] was Active.

Consider `CN(C)CCCNc1nc(N2CCN(C(c3ccc(F)cc3)c3ccc(F)cc3)CC2)nc(N2CCN(C(c3ccc(F)cc3)c3ccc(F)cc3)CC2)n1`, for which the IC50 in assay [1] worked out at 56400 nM.

`CCN(CC)CCCNCC(=O)N(CCc1ccc(Cl)cc1Cl)CC(=O)N(CCc1ccc(Cl)cc1Cl)CC(N)=O`: the Activity in assay [2] came out at 99%.

With `COc1ccc(CCNc2nc(NCCCN(C)C)nc(NCCc3ccc(OC)cc3)n2)cc1`, the IC50 in assay [1] was determined as 970 nM.

The values above are taken from ChEMBL document CHEMBL1926668, “Triazine-based vanilloid 1 receptor open channel blockers: design, synthesis, evaluation, and SAR analysis” (J Med Chem, 2011).
